Here are results for nine compounds from ChEMBL document CHEMBL3621080, “Dihydrithieno[2,3-b]naphto-4,9-dione analogues as anticancer agents: Synthesis and in cell pharmacological studies” (Eur J Med Chem, 2015).

Activity calls are given as the source filed them. The rule behind the calls is not given here.

Data set [1] concerns H9c2. Briefly: Cytotoxicity against rat H9c2 cell membrane assessed as induction of lipid peroxidation at 2.5 uM incubated for 48 hrs by TBARS method. In kind it is cell-based. The following applies: h9c2, 48 h. The procedure, abridged: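 H9C2 cells were treated for 48 h at […] and lysed in ice-cold Tris/NaCl/EDTA/1% Triton with protease inhibitors. Membranes were pelleted at 1200 g for 10 min and the protein content measured. Membrane aliquots were heated at 100 °C for 30 min in 15% TCA/0.3% TBA in 0.12 N HCl, cooled and centrifuged, and the TBA adduct read at 532 nm. Values are per mg protein, mean ± SEM, n=3.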

Data set [2] relates to LN-229. Briefly: Inhibition of glucose uptake in human LN229 cells assessed as glucose concentration per ug protein at 0.6 uM incubated for 48 hrs by liquid scintillation method (reference value: 98 +/- 8 mg/dl/ug protein). In kind it is functional.
Data set [3] in a line: (§1) Cytotoxicity against rat H9c2 cells assessed as cell growth at 2.5 uM incubated for 48 hrs by MTT assay relative to control. In kind it is cell-based. The following applies: H9c2 cells, read-out: Activity. Background: Formazan colour is commonly taken as a measure of viable cells.
The nature of data set [4]: Drug uptake in human LN229 cell nucleus at 0.6 uM incubated for 48 hrs by confocal microscopy. In kind it is ADME, cell-based. The following applies: ln229, 48 h. In a few lines:
(§2)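 LN229 cells were treated for 48 h at […] and fixed in 4% paraformaldehyde. Nuclei were counterstained with DAPI and vimentin immunostained. Compound localisation was imaged by its red signal using confocal microscopy.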

Data set [5] in a line: Antiproliferative activity against human LN229 cells assessed as growth inhibition incubated for 48 hrs by MTT assay. The settings on record: LN-229, 48 h. In kind it is functional, cell-based. In a few lines: (§3)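 Cell lines were grown at 37 °C in 5% CO2 with 10% FBS and penicillin/streptomycin, in DMEM for HuH7 and LN229 and in RPMI-1640 for BxPC3 and MCF7. Cells were seeded at 10^5 per well and left 24 h to attach. Compounds were then added at […] for 48 h. MTT at 1 mg/mL was applied for 2 h at 37 °C in the dark, formazan was dissolved in DMSO and read at 570 nm. Results are relative to 0.5% DMSO vehicle control, with IC50 by linear/polynomial regression, in triplicate.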

The nature of data set [6]: Antiproliferative activity against human HuH7 cells assessed as growth inhibition incubated for 48 hrs by MTT assay. In kind it is functional, cell-based. The settings on record: Huh-7, 48 h. The procedure, abridged:
as §3

Data set [7] is described as follows: Antiproliferative activity against human BxPC3 cells assessed as growth inhibition incubated for 48 hrs by MTT assay. The class given is functional, cell-based. The following applies: BXPC-3, 48 h. The procedure, abridged:
as §3

The next data set deals with MCF7. Briefly: Antiproliferative activity against human MCF7 cells assessed as growth inhibition incubated for 48 hrs by MTT assay. In kind it is functional, cell-based. The following applies: MCF7, 48 h. The procedure, abridged:
as §3

For data set [8], the system named is LN-229. The data set is described as follows: Induction of lipid peroxidation in human LN229 cells assessed as increase in TBARS level at 0.6 uM incubated for 48 hrs by TBARS assay. The class given is functional. In a few lines: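 LN229 cells in DMEM with 10% FBS, treated 48 h. Lysed in ice-cold Tris/NaCl/EDTA/1% Triton with protease inhibitors, spun 1200 g for 10 min; membrane pellet redissolved and protein measured. Membranes heated with 15% TCA/0.3% TBA in 0.12 N HCl at 100 °C for 30 min, cooled, spun 15,000 g, read at 532 nm. TBARS expressed per mg protein; mean of three experiments.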

Data set [9] concerns H9c2. The data set is described as §1. The class given is cell-based. The settings on record: h9c2, 48 h, 2.5 µM.
For data set [10], the system named is LN-229. The data set is described as follows: Induction of apoptosis in human LN229 cells assessed as caspase-3 activation at 0.6 uM incubated for 48 hrs by cell-free caspase-3 activity assay.
The nature of data set [11]: Drug uptake in human LN229 cell cytoplasm at 0.6 uM incubated for 48 hrs by confocal microscopy. The class given is ADME, cell-based. The settings on record: ln229, 48 h. The procedure, abridged:
as §2

The test system of data set [12] is LN-229. The data set is described as follows: Inhibition of glucose uptake in human LN229 cells assessed as glucose concentration per ug protein at 0.6 uM incubated for 48 hrs by liquid scintillation method relative to control. The class given is functional.
The subject of data set [13] is LN-229. Briefly: Induction of cell differentiation in human LN229 cells assessed as vimentin remodelling at 0.6 uM incubated for 48 hrs by immunostaining method. In kind it is functional, cell-based. In a few lines:
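LN229 cells were treated for 48 h at […], fixed in 4% paraformaldehyde and permeabilised 5 min in 1% Triton. They were stained with anti-vimentin (1:1000) followed by Cy3 anti-rabbit IgG (1:200, 45 min), with DAPI nuclei, and imaged by confocal microscopy.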

Data set [14] is described as follows: Down regulation of AKT expression in human LN229 cells at 0.6 uM incubated for 48 hrs by Western blot method. In kind it is functional, cell-based. The following applies: LN-229. In a few lines: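 LN229 cells grown in DMEM with 10% FBS and penicillin/streptomycin at 37 °C, 5% CO2, treated 48 h. Cells washed in ice-cold PBS/BSA and lysed in Triton/deoxycholate buffer with protease inhibitors. Equal protein run on SDS-PAGE, then nitrocellulose. Anti-AKT overnight in TBS/1% milk/0.05% Tween 20; tubulin also probed. HRP secondary 1 h at room temperature.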
Background: Immunoblotting shows a protein as a band on a membrane.

Data set [15] is described as follows: Cytotoxicity against human LN229 cells assessed as growth inhibition at 0.6 uM incubated for 48 hrs by MTT assay relative to control. In kind it is functional, LN-229. Also noted: scale not given: the % may be the effect or the level left.

In the case of `COc1cccc2c1C(=O)c1c(O)c3c(c(O)c1C2=O)C[C@@](O)(C(=O)CO)C[C@@H]3O[C@H]1C[C@H](N)[C@H](O)[C@H](C)O1` [DOXORUBICIN], the Activity result in the data set on H9c2 [1] is “Toxic”; in the data set on LN-229 [2], 120 mg/dL. Moreover, in data set [3], the viability at 48 h, 2.5 µM was 53%. For the same compound, the Drug uptake entry in data set [4] is listed as “Active”. Besides, the results for the IC50 in data set [5], in data set [6] and in data set [7] were 2250 nM, 1110 nM and 1780 nM, respectively.

`O=C(CNc1ccc(Cl)cc1)NC1(CO)CSC2=C1C(=O)c1ccccc1C2=O` (configuration not stated): the 50% inhibitory concentration (IC50) came to 1230 nM in data set [5], 3510 nM in data set [6], 2120 nM in the data set with MCF7 and 2180 nM in data set [7].

For `Cl.O=C(CN1CCCCC1)NC1(C(=O)NCc2ccc(Cl)cc2)CSC2=C1C(=O)c1ccccc1C2=O` (configuration not stated), the “fold change (FC)” value in the data set with LN-229 [8] stood at 5; in the data set on LN-229 [10] it was 3; with LN-229 [12], 2.2; in data set [14], 2. Moreover, the Activity entry was “Non-toxic” in the data set on H9c2 [1], 215 mg/dL in the data set with LN-229 [2], “Non-toxic” in the data set with H9c2 [9] and 50% in [15]. The 50% inhibitory concentration (IC50) in data set [5] worked out at 610 nM; in data set [6], 1020 nM; in the data set on MCF7 it was 820 nM; in [7] it was 830 nM. Moreover, in data set [11], the Drug uptake result is on record as “Active”. Besides, the result in the data set on LN-229 [13] was Active.

`Cl.O=C(CN1CCCCC1)N[C@]1(C(=O)NCc2ccc(Cl)cc2)CSC2=C1C(=O)c1ccccc1C2=O`: the Activity in [15] is 48%.

As to `O=C(CNCc1ccc(Cl)cc1)NC1(CO)CSC2=C1C(=O)c1ccccc1C2=O` (configuration not stated), the 50% inhibitory concentration (IC50) in data set [5] was determined as 1250 nM; in data set [6], 3900 nM; in the data set on MCF7, 1720 nM; in data set [7] it was 1680 nM.

Regarding `Cl.O=C(CN1CCCCC1)N[C@@]1(C(=O)NCc2ccc(Cl)cc2)CSC2=C1C(=O)c1ccccc1C2=O`, the Activity in [15] stood at 50%.

For the compound `O=C(NC1(C(=O)NCc2ccc(Cl)cc2)CSC2=C1C(=O)c1ccccc1C2=O)c1ccc(Cl)cc1` (configuration not stated), the Activity result with H9c2 [1] is “Toxic”. Further, the viability at 48 h, 2.5 µM in data set [3] was determined as 61%. Besides, the IC50 in data set [5] came to 320 nM; in data set [6], 440 nM; in the data set on MCF7, 470 nM; in data set [7], 660 nM.

Turning to `O=C(NC1(CO)CSC2=C1C(=O)c1ccccc1C2=O)c1ccc(Cl)cc1` (configuration not stated), the IC50 (in [5]; in data set [6]; in the data set with MCF7; in [7]) was greater than 10000 nM throughout.

On to `Cl.O=C(CN1CCCCC1)NC1(CO)CSC2=C1C(=O)c1ccccc1C2=O` (configuration not stated), for which, in the data set on H9c2 [1], the Activity entry is reported as “Toxic”. The viability at 48 h, 2.5 µM in data set [3] was found to be 83%. Besides, the IC50 in data set [5] turned out to be 510 nM; in data set [6], 960 nM; in the data set on MCF7, 1260 nM; in [7] it was 2510 nM.

As usually defined, the IC50 is the concentration that gives 50% inhibition.
